From ChEMBL document CHEMBL1255300, “Pharmacodynamics of the antibacterial effect and emergence of resistance to tomopenem, formerly RO4908463/CS-023, in an in vitro pharmacokinetic model of Staphylococcus aureus infection” (Antimicrob Agents Chemother, 2008)
Values after ≈ are worked out from the molar mass of the structure shown. Active and inactive are the calls of the source. The calls are words filed in the database; no cut-off is given here.

Assays:
[1] = system: Staphylococcus aureus; assay: T>MIC for 4-log drop in count in methicillin-resistant Staphylococcus aureus 33922 in in vitro pharmacokinetic model after 24 hrs using 10^6 CFU/ml inoculum; assay type: functional
[2] = system: Staphylococcus aureus; assay: Antibacterial activity against methicillin-resistant Staphylococcus aureus 33827 by 10% MH broth method; assay type: functional
How it was run: (§1)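 Broth dilution MIC per CLSI, run in 10% Mueller-Hinton broth at nondoubling dilutions.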

[3] = system: Staphylococcus aureus; assay: T>MIC for 2-log drop in count in methicillin-resistant Staphylococcus aureus 33922 in in vitro pharmacokinetic model after 24 hrs using 10^6 CFU/ml inoculum; assay type: functional
[4] = system: Staphylococcus aureus; assay: AUBKC (0 to 48 hrs) in methicillin-resistant Staphylococcus aureus 33922 infected in in vitro pharmacokinetic model at 750 mg, iv every 8 hrs using 10^6 CFU/ml inoculum; assay type: functional
How it was run: (§2)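 Single-compartment dilutional in vitro PK model at 37°C in 10% Mueller-Hinton broth, stirred, flow 132 ml/h. […] Inoculum 10^6 CFU/ml added 45 min before dosing, or 10^8 CFU/ml run overnight. Viable counts with β-lactamase neutralisation. AUBKC by log-linear trapezoidal rule, at least triplicate.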

[5] = system: Staphylococcus aureus; assay: Antibacterial activity against methicillin-resistant Staphylococcus aureus 33820 by broth dilution method; assay type: functional
How it was run: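 Standard CLSI broth dilution MIC.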

[6] = system: Staphylococcus aureus; assay: T>MIC in methicillin-resistant Staphylococcus aureus 33815 infected in vitro pharmacokinetic model at 1500 mg, iv every 8 hrs; assay type: functional
[7] = system: Staphylococcus aureus; assay: AUBKC (0 to 48 hrs) in against methicillin-resistant Staphylococcus aureus 33815 infected in in vitro pharmacokinetic model at 750 mg, iv every 8 hrs using 10^8 CFU/ml inoculum; assay type: functional; how it was run: as §2
[8] = system: Staphylococcus aureus; assay: Antibacterial activity against methicillin-resistant Staphylococcus aureus 33815 assessed as viable count at 4 times of MIC after 48 hrs using 10^6 CFU/ml inoculum; assay type: functional, organism-based
How it was run: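 Population analysis during tomopenem dose-ranging runs in the in vitro PK model (10^6 CFU/ml, T>MIC 0-100%). […] Growth counted as log CFU/ml, detection limit 2 log10.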

[9] = system: Staphylococcus aureus; assay: Antibacterial activity against methicillin-resistant Staphylococcus aureus 33815 infected in in vitro pharmacokinetic model assessed as reduction in viable count at 1500 mg, iv every 8 hrs measured after 48 hrs using 10^6 CFU/ml inoculum; assay type: functional
How it was run: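 Single-compartment dilutional in vitro PK model, 37°C, stirred, in 10% Mueller-Hinton broth. […] Inoculum 10^6 CFU/ml from a 24-h plate culture was added 45 min before dosing. Viable counts by spiral plating on nutrient agar with β-lactamase neutralization. Log change was taken from time 0; detection limit 10^2 CFU/ml; at least triplicate.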

[10] = system: Staphylococcus aureus; assay: Antibacterial activity against methicillin-sensitive Staphylococcus aureus 5956 infected in in vitro pharmacokinetic model assessed as time required to 99.9% killing at 1500 mg, iv every 8 hrs using 10^6 CFU/ml inoculum; assay type: functional
[11] = system: Staphylococcus aureus; assay: Antibacterial activity against methicillin-resistant Staphylococcus aureus 33921 infected in in vitro pharmacokinetic model assessed as reduction in viable count at 750 mg, iv every 8 hrs measured after 12 hrs using 10^6 CFU/ml inoculum; assay type: functional
How it was run: (§3)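 Single-compartment dilutional in vitro PK model, 10% Mueller-Hinton broth, 37°C, stirred, dilution 132 ml/h. […] Inoculum 10^6 CFU/ml (added 45 min pre-dose) or 10^8 CFU/ml (run overnight). Viable counts by spiral plating, beta-lactamase neutralization, detection limit 10^2 CFU/ml. At least triplicate.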

[12] = system: Staphylococcus aureus; assay: Antibacterial activity against methicillin-sensitive Staphylococcus aureus 5956 by 10% MH broth method; assay type: functional
How it was run: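 Broth dilution per CLSI, but in 10% Mueller-Hinton broth using nondoubling dilutions.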

[13] = system: Staphylococcus aureus; assay: T>MIC for 3-log drop in count in methicillin-resistant Staphylococcus aureus 33922 in in vitro pharmacokinetic model after 24 hrs using 10^6 CFU/ml inoculum; assay type: functional
[14] = system: Staphylococcus aureus; assay: Antibacterial activity against methicillin-resistant Staphylococcus aureus 33921 infected in in vitro pharmacokinetic model assessed as reduction in viable count at 750 mg, iv every 8 hrs measured after 36 hrs using 10^6 CFU/ml inoculum; assay type: functional
[15] = system: Staphylococcus aureus; assay: T>MIC for 3-log drop in count in methicillin-resistant Staphylococcus aureus 33827 in in vitro pharmacokinetic model after 24 hrs using 10^6 CFU/ml inoculum; assay type: functional
[16] = system: Staphylococcus aureus; assay: Antibacterial activity against methicillin-resistant Staphylococcus aureus 33921 assessed as viable count at 2 times of MIC after 24 hrs using 10^6 CFU/ml inoculum; assay type: functional, organism-based
[17] = system: Staphylococcus aureus; assay: Antibacterial activity against methicillin-resistant Staphylococcus aureus 33922 infected in in vitro pharmacokinetic model assessed as time required to 99.9% killing at 750 mg, iv every 8 hrs using 10^8 CFU/ml inoculum; assay type: functional
[18] = system: Staphylococcus aureus; assay: T>MIC for 4-log drop in count in methicillin-resistant Staphylococcus aureus 33815 in in vitro pharmacokinetic model after 24 hrs using 10^8 CFU/ml inoculum; assay type: functional
[19] = system: Staphylococcus aureus; assay: T>MIC for 2-log drop in count in methicillin-resistant Staphylococcus aureus 33815 in in vitro pharmacokinetic model after 24 hrs using 10^8 CFU/ml inoculum; assay type: functional
[20] = system: Staphylococcus aureus; assay: Antibacterial activity against methicillin-resistant Staphylococcus aureus 33829 infected in in vitro pharmacokinetic model assessed as time required to 99.9% killing at 1500 mg, iv every 8 hrs using 10^6 CFU/ml inoculum; assay type: functional; how it was run: as §3
[21] = system: Staphylococcus aureus; assay: Antibacterial activity against methicillin-resistant Staphylococcus aureus 33829 infected in in vitro pharmacokinetic model assessed as time required to 99% killing at 1500 mg, iv every 8 hrs using 10^6 CFU/ml inoculum; assay type: functional; how it was run: as §3
[22] = system: Staphylococcus aureus; assay: Antibacterial activity against methicillin-resistant Staphylococcus aureus 33815 infected in in vitro pharmacokinetic model assessed as time required to 99.9% killing at 750 mg, iv every 8 hrs using 10^6 CFU/ml inoculum; assay type: functional
[23] = system: Staphylococcus aureus; assay: Antibacterial activity against methicillin-resistant Staphylococcus aureus 33820 by 10% MH broth method; assay type: functional; how it was run: as §1
[24] = system: Staphylococcus aureus; assay: T>MIC for 1-log drop in count in methicillin-resistant Staphylococcus aureus 33827 in in vitro pharmacokinetic model after 24 hrs using 10^6 CFU/ml inoculum; assay type: functional
[25] = system: Staphylococcus aureus; assay: Antibacterial activity against methicillin-resistant Staphylococcus aureus 33829 infected in in vitro pharmacokinetic model assessed as time required to 99.9% killing at 750 mg, iv every 8 hrs using 10^6 CFU/ml inoculum; assay type: functional; how it was run: as §3
[26] = system: Staphylococcus aureus; assay: Antibacterial activity against methicillin-resistant Staphylococcus aureus 33922 by 10% MH broth method; assay type: functional
[27] = system: Staphylococcus aureus; assay: Antibacterial activity against methicillin-resistant Staphylococcus aureus 33829 in in vitro pharmacokinetic model assessed as viable count at 6 times of MIC; assay type: functional
How it was run: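 Preexposure population analysis: time-zero model samples plated on nutrient agar without drug and with drug at multiples of the 10% broth MIC. Growth reported as log CFU/ml, detection limit 2 log10.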

[28] = system: Staphylococcus aureus; assay: Antibacterial activity against methicillin-resistant Staphylococcus aureus 33921 by 10% MH broth method; assay type: functional
How it was run: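 MIC by CLSI broth dilution, or by broth dilution in 10% Mueller-Hinton broth at nondoubling dilutions.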

[29] = system: Staphylococcus aureus; assay: Antibacterial activity against methicillin-sensitive Staphylococcus aureus 5956 infected in in vitro pharmacokinetic model assessed as reduction in viable count at 750 mg, iv every 8 hrs measured after 36 hrs using 10^6 CFU/ml inoculum; assay type: functional

Compound: C[C@@H](O)[C@H]1C(=O)N2C(C(=O)O)=C(S[C@H]3C[C@@H](C(=O)N4CC[C@H](NC(=O)CNC(=N)N)C4)N(C)C3)[C@H](C)[C@H]12 [TOMOPENEM]
- fT>MIC [1]: 21.5%
- MIC [2]: 0.75 µg/mL (≈ 1.39 µM)
- fT>MIC [3]: 5.4%
- AUBC [4]: 27.7 log10CFU/ml.hr
- MIC [5]: 16 µg/mL (≈ 29.8 µM)
- fT>MIC [6]: 98%
- AUBC [7]: 119 log10CFU/ml.hr
- Activity [8]: Active
- log10CFU/ml [9]: 4.2
- Time [10]: 8 h
- log10CFU/ml [11]: 3.6
- MIC [12]: 0.04 µg/mL (≈ 0.0744 µM)
- fT>MIC [13]: 9.4%
- log10CFU/ml [14]: 3.9
- fT>MIC [15]: 43%
- Activity [16]: inactive
- Time [17]: 12 h
- fT>MIC [18]: 6.5%
- fT>MIC [19]: 2%
- Time [20]: 12 h
- Time [21]: 7 h
- Time [22]: 12 h
- MIC [23]: 6 µg/mL (≈ 11.2 µM)
- fT>MIC [24]: 24.4%
- Time [25]: 12 h
- MIC [26]: 0.25 µg/mL (≈ 0.465 µM)
- log10CFU/ml [27]: 2.7
- MIC [28]: 0.06 µg/mL (≈ 0.112 µM)
- log10CFU/ml [29]: 4.5
